Most compounds without a hit are left out; they make up all but 1.6% or so of the library.
Arrestin-AP2 inh = inhibitors of human beta-arrestin and AP2 interaction; FITC-arrestin peptide / GST-AP2 beads, flow cytometry; AP2 beta2 appendage carries R879A mutation; inhibition, % at 10 µM; 340,000 tested, 0.31% active;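 active = inhibition above a set limit, near 3 SD of compounds lacking own fluorescence, cut at about 54% in these data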
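test system = AP2 appendage R879A on GSH beads | buffer or medium = PBS plus Tween 20 (0.05%) and BSA (0.1%) | incubation = 12 min plus 1 h, RT | detection = bead flow cytometry, FITC channel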
MT1-MMP act inh = blocks activation of human MT1-MMP; 360,000 tested, 0.061% active; HT1080 RFP-PRO-GFP cells, GFP/RFP ratio fluorescence, overnight; percent of plate control window, DMSO zero; GFP/RFP ratio change, % at 20 µM; P50281;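 active = GFP/RFP ratio change of at least 30% with cell ATP level not reduced by more than half and red fluorescence within 50% of control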
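Assay system: RFP-PRO-GFP reporter HT1080 cells; read-out basis: GFP/RFP fluorescence ratio; benchmarks: DMSO wells and RFP-L50D-GFP cells; doses: 20 µM single dose, 1% DMSO; schedule: overnight cell settling, then overnight compound exposure, 37 °C, 5% CO2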
TbMetRS inhib = blocks T. brucei methionyl-tRNA synthetase activity; 360,000 tested, 0.4% active; purified T. brucei MetRS, ATP depletion, Kinase-Glo luminescence; inhibition, % at 11.9 µM;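 active = inhibition above a per-plate cutoff of the control wells' mean inhibition plus 3 SD, cut at about 5.5% in these data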
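technique = Kinase-Glo luminescence, ATP depletion format | system = purified MetRS (methionyl-tRNA synthetase) enzyme from Trypanosoma brucei | timing = 15 min preincubation, 2 h reaction, all 25 °C | evaluation = percent inhibition versus plate control medians | dosing = single dose, 11.9 µM final nominal, 0.9% final DMSO | also added = substrates ATP, L-methionine and bulk Escherichia coli tRNA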
SKN-1 block = blocks SKN-1 activity in C. elegans | C. elegans VP596 Pgst-4::GFP/RFP ratio, acrylamide-induced, 24 h | inhibition, % at 21.8 µM | 360,000 tested, 0.49% active | AID 624304;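 active = interference check ratio from 0.5 to 1.5 plus GFP to RFP signal ratio inhibition reaching or exceeding a fixed threshold, cut at about 30% in these data, passing the limit was not always enough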
Rin1-Abl PPI inh = blocks binding of human Rin1 to Abl | inhibition, % at 7.35 µM | TR-FRET Rin1/Abl binding, biochemical | 360,000 tested, 0.4% active | P00519+Q13671; in the data active = inhibition above about 5%, passing the limit was not always enough
Rin1-Abl confirm = confirmation of inhibitors of human Rin1-Abl interaction. inhibition, % at 7.35 µM. shares compounds with Rin1-Abl PPI inh. TR-FRET Rin1-Abl binding, purified proteins. 1,300 tested, 49% active. AID 602124
GFP quencher = quenches GFP fluorescence, counter-screen for Rin1-Abl inhibitors. shares compounds with Rin1-Abl PPI inh. inhibitors/quenchers counterscreen. inhibition, % at 6.75 µM. 1,300 tested, 8.5% active;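 also: ABL1-eGFP fusion protein alone without its partner RIN1-SBP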
GFP quench dose = GFP fluorescence interference dose response. shares compounds with Rin1-Abl PPI inh. 230 tested, under 10 active. GFP fluorescence interference/quenching counterscreen. AID 602182. IC50, µM; call rule not given here;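 also: ABL1-eGFP fusion protein alone without its RIN1 binding partner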
Tb MetRS conf = confirmation of Trypanosoma brucei MetRS inhibitors. shares compounds with TbMetRS inhib. 1,400 tested, 93% active. AID 624412. inhibition, % at 11.9 µM. T. brucei MetRS enzyme, luminescence (ATP depletion); in the data active = inhibition above about 7%
Jurkat tox = counter-screen for T. brucei MetRS inhibitors: Jurkat cell cytotoxicity | shares compounds with TbMetRS inhib | Jurkat cells viability, ATP luminescence | inhibition, % at 8.3 µM | 1,400 tested, 12% active | AID 624413; in the data active = inhibition above about 15%
Tb MetRS inh FP = orthogonal test for Trypanosoma brucei MetRS inhibitors | shares compounds with TbMetRS inhib | purified T. brucei MetRS, fluorescence polarization | inhibition, % at 11.9 µM | 1,400 tested, 44% active; in the data active = inhibition above about 17%
MT1-MMP conf = validation of inhibitors of human MT1-MMP activation | shares compounds with MT1-MMP act inh | HT1080 RFP-PRO-GFP cells, GFP and RFP fluorescence ratio, overnight | inhibition, % at 20 µM | 200 tested, 10% active;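 active = inhibition of at least 50% in the primary cell screen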
Each line names hits and unclear results; the compound was inactive in the other large screens (follow-up assays come after a bar, where shown). Rule as the data show it, unless noted: active = inhibition above about 6.5%; inactive = the rest.

COc1ccc(CCC(=O)NCCc2nc3ccccc3[nH]2)cc1	TbMetRS inhib 9.4, Rin1-Abl PPI inh 6.0 | Rin1-Abl confirm inactive | GFP quencher inactive | Tb MetRS conf 16.4 | Jurkat tox inactive | Tb MetRS inh FP inactive
CC(C)C[C@H]1CNC(=O)C(=O)N1CC1CCN(CC2CCC(C(C)(C)C)CC2)CC1 (stereo not given in full)	none
CN(C)S(=O)(=O)c1cccc(NC(=O)CSc2nc3ccccc3[nH]2)c1	TbMetRS inhib 6.2 | Tb MetRS conf 11.6 | Jurkat tox inactive | Tb MetRS inh FP inactive
c1ccc(CCNc2ccnc3cc4ccccc4cc23)cc1	TbMetRS inhib 84.4 | Tb MetRS conf 91.6 | Jurkat tox 81.1 | Tb MetRS inh FP 83.1
Oc1ccc(/C=N/Nc2ccnc3cc(Cl)ccc23)cc1O	TbMetRS inhib 5.6, Rin1-Abl PPI inh 10.8 | Rin1-Abl confirm inactive | GFP quencher inactive | Tb MetRS conf 12.8 | Jurkat tox 76.9 | Tb MetRS inh FP 26.0
O=C(NCc1cc(Cl)cc(Cl)c1)c1csc([C@@H]2O[C@H](CO)[C@H](O)[C@H](O)[C@H]2O)n1	TbMetRS inhib 8.7 (no result: Arrestin-AP2 inh) | Tb MetRS conf 31.0 | Jurkat tox inactive | Tb MetRS inh FP inactive
CN=c1scc(-c2ccccc2F)n1/N=C/c1ccc[nH]1	none
O=C(CCOc1cccc(Br)c1)Nc1ccc(F)c(S(=O)(=O)N2CCOCC2)c1	none
COc1cc(C(=O)Nc2ccc(O)cc2C(=O)O)ccc1OC(C)=O	MT1-MMP act inh 36.9, Rin1-Abl PPI inh 71.2 | Rin1-Abl confirm 72.1 | GFP quencher inactive | GFP quench dose inactive | MT1-MMP conf inactive
O=C(CN(Cc1ccccc1)C1=NCCS1)c1ccc(Cl)cc1	TbMetRS inhib 24.7 | Tb MetRS conf 41.8 | Jurkat tox inactive | Tb MetRS inh FP 23.1
C[C@H]1CN([C@@H](C)CO)S(=O)(=O)c2ccc(C#CC3(O)CCCC3)cc2O[C@@H]1CN(C)C(=O)Cc1cccnc1	none (no result: Arrestin-AP2 inh)
O=C(NCC1COc2ccccc2O1)c1ccc(-n2cncn2)c([N+](=O)[O-])c1 (stereo not given)	TbMetRS inhib 19 | Tb MetRS conf 58 | Jurkat tox inactive | Tb MetRS inh FP 31
COc1ccc(/C=N/NC(=O)c2cc(O)c(O)c(O)c2)cc1Cn1cc([N+](=O)[O-])cn1	TbMetRS inhib 5.6, Rin1-Abl PPI inh 29.3 | Rin1-Abl confirm 29.4 | GFP quencher 11.0 | Tb MetRS conf 13.1 | Jurkat tox inactive | Tb MetRS inh FP inactive
CN(C)S(=O)(=O)c1cc(NC(=O)c2ccc(-n3ccnc3)c([N+](=O)[O-])c2)ccc1Cl	TbMetRS inhib 9.9 | Tb MetRS conf 21.9 | Jurkat tox 33.6 | Tb MetRS inh FP inactive
O=C1C(=O)c2cccnc2-c2ncccc21	TbMetRS inhib 14.6, Rin1-Abl PPI inh 50.3 (no result: Arrestin-AP2 inh) | Rin1-Abl confirm 48.7 | GFP quencher inactive | GFP quench dose inactive | Tb MetRS conf 9.7 | Jurkat tox 97.3 | Tb MetRS inh FP inactive
COc1ccc(OCC(=O)Nc2nc3ccccc3[nH]2)cc1	none
Cc1[nH]n(-c2ccccc2)c(=O)c1C(c1ccc(O)c([N+](=O)[O-])c1)c1c(C)[nH]n(-c2ccccc2)c1=O	TbMetRS inhib 12.9, Rin1-Abl PPI inh 12.7 | Rin1-Abl confirm inactive | GFP quencher inactive | Tb MetRS conf inactive | Jurkat tox inactive | Tb MetRS inh FP inactive
COc1cccc(C(c2c(C)[nH]n(-c3ccccc3)c2=O)c2c(C)[nH]n(-c3ccccc3)c2=O)c1OC	TbMetRS inhib 7.7, Rin1-Abl PPI inh 6.4 | Rin1-Abl confirm inactive | GFP quencher inactive | Tb MetRS conf inactive | Jurkat tox 19.4 | Tb MetRS inh FP inactive
COc1ccc(Cl)cc1C(=O)Nc1ccccc1N1CCN(C)CC1	none
CCc1nnc(NS(=O)(=O)c2ccc(Nc3ccc([N+](=O)[O-])c4nonc34)cc2)s1	TbMetRS inhib 7.0, SKN-1 block 51 | Tb MetRS conf 11 | Jurkat tox inactive | Tb MetRS inh FP inactive
O=C(C[C@H]1C(=O)N(Cc2cccnc2)C[C@@H]1Cc1ccccc1)Nc1ccc(Br)cc1	TbMetRS inhib 41.4 (no result: Arrestin-AP2 inh) | Tb MetRS conf 67.4 | Jurkat tox inactive | Tb MetRS inh FP 41.2
CC(C)(c1ccc(O)cc1)c1ccc(O)c(C(=O)O)c1	none (no result: Arrestin-AP2 inh)
COc1cccc(Nc2nc3ccccc3c(=O)[nH]2)c1	TbMetRS inhib 8.6 | Tb MetRS conf 18 | Jurkat tox inactive | Tb MetRS inh FP inactive
CCC(CC)C(=O)N(C)c1c(C)nc2c(OCc3ccc(Cl)cc3)cccn12	none (no result: Arrestin-AP2 inh)
CC(C(=O)Nc1cccc([N+](=O)[O-])c1)n1nnc2ccccc21 (stereo not given)	TbMetRS inhib 20 | Tb MetRS conf 31 | Jurkat tox inactive | Tb MetRS inh FP inactive
O=C(CSCc1cccc(Br)c1)N=Nc1c(O)[nH]c2ccccc12	none
CCCCn1c(NS(=O)(=O)c2ccc(C)cc2)c(S(=O)(=O)c2ccccc2)c2nc3ccccc3nc21	TbMetRS inhib 8.7, Rin1-Abl PPI inh 9.6 | Rin1-Abl confirm inactive | GFP quencher inactive | Tb MetRS conf 8.9 | Jurkat tox inactive | Tb MetRS inh FP inactive
CN(C)CCOCCOc1ccc(Cl)cc1Br	TbMetRS inhib 5.7 | Tb MetRS conf 9.5 | Jurkat tox inactive | Tb MetRS inh FP inactive
COC(=O)[C@@]12C[C@@H](CC(=O)NCC34CC5CC(CC(C5)C3)C4)C(=O)N(CCc3ccc(OC)c(OC)c3)C1=CCC(C)(C)C2	none (no result: Arrestin-AP2 inh, Rin1-Abl PPI inh)
CN1CCN(C(=O)C[C@H]2CC[C@H]3[C@@H](COC[C@@H](O)CN3C(=O)C3CCCC3)O2)CC1	none (no result: Arrestin-AP2 inh, Rin1-Abl PPI inh)
C(=C\c1ccccn1)/c1ccccn1	none
Cc1cc(C)cc(C(O)c2ncc(-c3cccc(C(F)(F)F)c3)[nH]2)c1 (stereo not given)	none (no result: Arrestin-AP2 inh)
Cc1nc(N2CCc3ccccc3C2)[nH]c(=O)c1CCC(C)C	none
COc1cccc(CC(=O)Nc2nc3ccccc3[nH]2)c1	TbMetRS inhib 6.0 | Tb MetRS conf 13.7 | Jurkat tox inactive | Tb MetRS inh FP inactive

Compound activity deposited in PubChem BioAssay by several laboratories.
